39 compounds from PubChem BioAssay can be followed below.

The source made the active and inactive calls.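 Rule for the calls, unless noted: active = membrane potential signal rise above negative control mean plus 3 SD in both duplicates, also active in the earlier TRPC4 screen; inactive = the rest.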

Chain of Short transient receptor potential channel 6 (Mus musculus) (Q61143 whole entry, looked up): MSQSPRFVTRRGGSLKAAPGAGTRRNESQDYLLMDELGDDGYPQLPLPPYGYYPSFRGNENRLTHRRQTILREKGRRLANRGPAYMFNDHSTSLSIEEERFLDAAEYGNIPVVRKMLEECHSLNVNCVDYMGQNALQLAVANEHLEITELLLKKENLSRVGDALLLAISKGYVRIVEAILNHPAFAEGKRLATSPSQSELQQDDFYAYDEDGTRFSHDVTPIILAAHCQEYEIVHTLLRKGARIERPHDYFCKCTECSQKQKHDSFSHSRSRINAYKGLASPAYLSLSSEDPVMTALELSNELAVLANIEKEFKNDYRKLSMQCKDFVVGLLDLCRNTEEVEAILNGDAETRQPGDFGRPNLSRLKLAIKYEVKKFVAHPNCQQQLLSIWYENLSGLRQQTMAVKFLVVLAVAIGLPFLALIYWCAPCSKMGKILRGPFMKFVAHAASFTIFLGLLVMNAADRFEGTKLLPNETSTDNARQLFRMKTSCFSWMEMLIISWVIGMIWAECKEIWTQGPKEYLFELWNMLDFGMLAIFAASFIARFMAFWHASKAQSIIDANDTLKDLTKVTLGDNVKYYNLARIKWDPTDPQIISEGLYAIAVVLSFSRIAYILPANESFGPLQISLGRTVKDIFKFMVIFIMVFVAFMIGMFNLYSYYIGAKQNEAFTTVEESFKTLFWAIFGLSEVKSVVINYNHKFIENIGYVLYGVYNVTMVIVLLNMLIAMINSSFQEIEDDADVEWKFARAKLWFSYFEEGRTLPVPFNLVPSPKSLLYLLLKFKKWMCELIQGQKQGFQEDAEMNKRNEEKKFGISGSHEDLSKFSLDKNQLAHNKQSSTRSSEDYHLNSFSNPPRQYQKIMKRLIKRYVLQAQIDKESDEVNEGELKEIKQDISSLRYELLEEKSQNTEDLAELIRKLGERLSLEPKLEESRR

The first assay concerns the target Short transient receptor potential channel 6 (Mus musculus) (UniProt Q61143). Put plainly: inhibition of mouse TRPC6 channel, confirmation, selectivity assay for TRPC4 inhibitor project, cell-based, HEK293, membrane potential dye, duplicate (AID 434948;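 active = active in primary screen and both duplicates, each dropping signal beyond three positive-control SD with fluorescence still positive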). To be noted: HEK293 TRPC6, membrane potential dye fluorescence, at 10 µM, stimulated with maximal-effect acetylcholine; stronger effect = higher value. In a few lines: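 Material – TRPC6-expressing HEK293 cells · Repeats – two replicates · Read-out basis – control-normalized integrated fluorescence ratio · Schedule – 45 min RT dye load, 110 s compound, 110 s agonist read · Reagent – acetylcholine at maximal (ECmax) concentration, added after compound · Detection – kinetic fluorescence of membrane potential dye with 5 s baseline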
As to `Cc1ccc(NS(=O)(=O)c2cc(C(=O)N3CCc4ccccc4C3)ccc2Cl)cc1`, the compound was called inactive.

For `CCn1cc(CN2CCC(n3nccc3NC(=O)CCOc3ccccc3)CC2)c(C)n1`, the outcome was inactive.

For `CCN1CCN(c2ccc(S(=O)(=O)N3CCCCC3)cc2NC(=O)COc2cc(C)ccc2Cl)CC1`, the result was inactive.

In the case of `CN(C)CCCCOc1cccc(Br)c1`, the compound was classed as inactive.

Consider `CC(C)c1ccc(C(C)NCCS(=O)(=O)c2ccc(Br)cc2)cc1` (configuration not stated), for which the call was inactive.

For `COc1cc2c(C(=O)N3CCN(C)CC3)c(CSc3ccccc3)n(C)c2cc1Br`, the outcome was inactive.

In the case of `Cc1c(N2C(=O)/C(=C/c3ccccc3)SC2=S)c(=O)n(-c2ccccc2)n1C`, the compound was classed as inactive.

With `Cc1n[nH]c(C)c1Cc1c(F)cccc1Cl`, the compound was classed as inactive.

On to `O=C(Nc1ccc([N+](=O)[O-])cn1)C1CCCCC1`, for which the outcome was inactive.

As for `O=c1[nH][nH]c(-c2ccccc2)c1C=Nc1ccc(F)cc1F`, the compound was called inactive.

For the compound `COc1ccccc1C1/C(=C(\O)c2ccc3c(c2)OCCO3)C(=O)C(=O)N1Cc1cccnc1` (configuration not stated), the outcome was inactive.

As to `CCN(CC)CCSc1nnc2c3ccccc3n(Cc3ccccc3)c2n1`, the compound was called inactive.

As to `CCCn1c(SCC(=O)N2c3ccccc3Sc3ccccc32)nc2c1c(=O)n(C)c(=O)n2C`, the outcome was inactive.

A further assay has the same target. Briefly: activation of mouse TRPC6 channel, confirmation, selectivity assay for TRPC4 activator project, cell-based, HEK293, membrane potential dye, duplicate (AID 434950).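 For activation: 0% = buffer only wells and 100% = acetylcholine maximal-effect wells.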 To be noted: HEK293 TRPC6, membrane potential fluorescence, at 10 µM; stronger effect = higher value.
With `COc1cc(/C=C2\C(=N)N3N=C(S(C)(=O)=O)SC3=NC2=O)ccc1OC(=O)c1cccs1`, the call was inactive.

`c1ccc(CN2CCN(c3nc4ccccc4s3)CC2)cc1`: the result was inactive.

`COc1ccccc1N(C(=O)c1snc(C(N)=O)c1N)C(C(=O)NCc1ccccc1)c1ccc(O)cc1` (configuration not stated): the result was inactive.

As to `Cc1ccc(SC(CC(=O)c2ccc(C(C)(C)C)cc2)C(=O)O)cc1` (configuration not stated), the call was inactive.

As for `COc1ccc(C2CC(=O)c3cnc(N4CCN(Cc5ccccc5)CC4)nc3C2)cc1` (configuration not stated), the compound was classed as inactive.

For `CC(=O)Nc1ccc(S(=O)(=O)N2CCN(CCCOc3cc(C)ccc3C)CC2)cc1`, the compound was called inactive.

As for `COc1cc(/C=C/C(=O)OCC(=O)Nc2c(C)n(C)n(-c3ccccc3)c2=O)ccc1OCC#N`, the activation is 39.5% (active).

Take `Cc1cc2oc(C(=O)N(Cc3ccco3)C3CCS(=O)(=O)C3)cc(=O)c2cc1Cl` (configuration not stated): the call was inactive.

For the compound `CCOCCCn1cnc2c(c1=O)c1nc3ccccc3nc1n2-c1ccc(C)cc1`, the compound was classed as inactive.

As to `O=C(c1ccccc1F)N1CCN(c2ccc([N+](=O)[O-])cc2-n2cccc2)CC1`, the compound was classed as inactive.

Consider `CN(CC(=O)Nc1ccc(F)cc1)C(=O)COC(=O)c1ccccc1`, for which the compound was classed as inactive.

Take `O=C(NC1CC1)c1ccc2c(c1)N(Cc1ccc(Cl)cc1)CCS2`: the result was inactive.

Consider `O=C(Nc1ccc2c(c1)OCO2)c1cnn2cccnc12`, for which the result was inactive.

As for `CCc1nc2ccccc2n1Cc1ccccc1F`, the outcome was inactive.

In the case of `CN(Cc1ccco1)C(=O)Cn1ncc2c([nH]c3ccccc32)c1=O`, the compound was classed as inactive.

For the compound `CN1CCN(NC(=O)Nc2cc(Cl)cc(Cl)c2)CC1`, the result was inactive.

Take `Cc1ccc2nc(C(=O)N3CCc4c([nH]c5ccccc45)C3c3ccccn3)cn2c1` (configuration not stated): the compound was called inactive.

Take `Clc1ccc(N=C2SCC3CCCCN23)cc1` (configuration not stated): the outcome was inactive.

In the case of `O=S(=O)(c1ccc(Oc2ccc(Br)cc2)cc1)N1CCOCC1`, the result was inactive.

For the compound `O=S(=O)(Nc1ccc(S(=O)(=O)Nc2cccc3ccccc23)cc1)c1ccccc1`, the compound was classed as inactive.

On to `COc1ccc(N(C(=O)c2snc(C(N)=O)c2N)C(C(=O)NC2CCCCC2)c2ccc(C)o2)c(OC)c1` (configuration not stated), for which the outcome was inactive.

Consider `Cc1ccc(S(=O)(=O)Nc2ccc(N=Nc3ccc(O)cc3)cc2)cc1`, for which the call was inactive.

As for `O=C(c1ccccc1)c1coc2ccc(O)c(CN3CCOCC3)c12`, the call was inactive.

Turning to `CCOc1ccc(N=CNc2ccc(OCC)cc2)cc1`, the outcome was inactive.

As for `COCCSc1ccccc1C(=O)N1CCC(Cc2ccccc2)CC1`, the result was inactive.

On to `O=C(c1ccccc1F)N1CCN(c2ccc([N+](=O)[O-])c3cccnc23)CC1`, for which the compound was classed as inactive.

`Cc1ccc(NS(=O)(=O)c2cc(C(=O)N3CCc4ccccc4C3)ccc2Cl)cc1`: the call was inactive.

`CCn1cc(CN2CCC(n3nccc3NC(=O)CCOc3ccccc3)CC2)c(C)n1`: the compound was called inactive.

As to `CCN1CCN(c2ccc(S(=O)(=O)N3CCCCC3)cc2NC(=O)COc2cc(C)ccc2Cl)CC1`, the call was inactive.

Take `CN(C)CCCCOc1cccc(Br)c1`: the call was inactive.

As for `CC(C)c1ccc(C(C)NCCS(=O)(=O)c2ccc(Br)cc2)cc1` (configuration not stated), the outcome was inactive.

Consider `COc1cc2c(C(=O)N3CCN(C)CC3)c(CSc3ccccc3)n(C)c2cc1Br`, for which the compound was called inactive.

In the case of `Cc1c(N2C(=O)/C(=C/c3ccccc3)SC2=S)c(=O)n(-c2ccccc2)n1C`, the compound was called inactive.

Regarding `Cc1n[nH]c(C)c1Cc1c(F)cccc1Cl`, the outcome was inactive.
